Laboratory results published in PMC4912417 (Nature chemical biology, 2016).

Tested on: larval zebrafish
Assay: Battery of 10 behavioral assays in larval zebrafish
Format: in vivo, zebrafish (Danio rerio)
Details: for Haloperidol-like phenotype (zebrafish motor activity heat maps): Fig. 3b, three wells per drug
Method in brief: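 7 d.p.f. Ekkwill larvae, 8–10 per well in E3, held 1 h at 25 °C, then given compound (<1% DMSO; DMSO-treated control wells) for 1 h at room temperature. Ten-assay battery of red/blue/violet light and 60/70 dB sound, IR-lit video; MI by frame differencing over 10,500 time points. Seven 2-fold concentrations, 12 wells each, triplicate days; magnitude = 5th-percentile-subtracted MI averaged over time.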

## O=C(CCCN1CCC(O)(c2ccc(Cl)cc2)CC1)c1ccc(F)cc1 [Haloperidol]
5 μM, 48 wells vs DMSO
  MI magnitude: increased MI magnitude at many points in the time series
Lower concentrations (2.5–10 μM)
  Shape and average magnitude of the behavioral profile: changed the shape of the behavioral profile without reducing its average magnitude
Very high concentrations (20–80 μM)
  Motor activity: reduced motor activity

## O=C(CCCN1CC=C(n2c(=O)[nH]c3ccccc32)CC1)c1ccc(F)cc1 [DROPERIDOL]
  Haloperidol-like phenotype (zebrafish motor activity heat maps): cause haloperidol-like phenotypes

## CN1CCN(CCCN2c3ccccc3Sc3ccc(Cl)cc32)CC1 [prochlorperazine]
  Haloperidol-like phenotype (zebrafish motor activity heat maps): cause haloperidol-like phenotypes

## O=C(CCCN1CCC(O)(c2ccc(Br)cc2)CC1)c1ccc(F)cc1 [BROMPERIDOL]
  Haloperidol-like phenotype (zebrafish motor activity heat maps): cause haloperidol-like phenotypes

## CSc1ccc2c(c1)N(CCC1CCCCN1C)c1ccccc1S2 (stereo not drawn) [thioridazine]
  Haloperidol-like phenotype (zebrafish motor activity heat maps): cause haloperidol-like phenotypes

## c1ccc2c(c1)Nc1ccccc1S2 [phenothiazine]
  Haloperidol-like phenotype (zebrafish motor activity heat maps): cause haloperidol-like phenotypes

## CN1c2ccccc2C(NCCCCCCC(=O)O)c2ccc(Cl)cc2S1(=O)=O (stereo not drawn) [Tianeptine]
Reference set, seven concentrations
  Effect on behavioral profile (phenotypic distance from control animals): failed to show an effect
